Hits are enriched below; roughly 3.1% of the tested compounds scored in any of these assays.
CHO parental Ca = ATP-evoked calcium signal inhibitors, parental CHO, primary screen, counter-screen for OX1R antagonist project, cell-based, fluorescence, Fluo-8 calcium dye; parental CHO-K1, ATP-induced calcium, Fluo-8 fluorescence; inhibition, % at 5.6 µM; hit rate 0.63% among 330,000; AID 463079, 2010;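 active = inhibition above that plate's mean sample inhibition plus 3 SD, cut at about 26% in these data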;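 also: 0% = ATP-challenged DMSO wells and 100% = DMSO wells without ATP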
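material = parental CHO cells | also added = ATP as calcium-mobilizing challenge | dosing = single point at 5.6 µM | detection = intracellular calcium via Fluo-8 no-wash fluorescent dye | read-out = % inhibition | benchmarks = low control ATP plus DMSO, high control DMSO only | repeats = one well per compound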
OX1R antag-1 = antagonists of human orexin 1 receptor (OX1R); Orexin/Hypocretin receptor type 1 (Homo sapiens), O43613; OX1R-expressing cells, FRET antagonist read-out; inhibition, % at 6.6 µM; hit rate 1.8% among 330,000; AID 485270, 2010; in the data active = inhibition mostly above about 38%, no sharp cut-off; inactive = mostly below about 40%;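 also: 0% = agonist challenge alone and 100% = reference antagonist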
GPR7 antagonist = GPR7 receptor antagonists, primary screen, cell-based, fluorescence, single concentration; Neuropeptides B/W receptor type 1 (Homo sapiens), P48145; GPR7-expressing cells, fluorescence antagonist assay; inhibition, % at 4.4 µM; hit rate 1.1% among 290,000; AID 1861, 2009; in the data active = inhibition above about 16%, passing the limit was not always enough;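 also: cells stimulated with the agonist NPW; 0% = agonist with vehicle and 100% = vehicle without agonist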
Target sequence (P48145 whole entry, looked up): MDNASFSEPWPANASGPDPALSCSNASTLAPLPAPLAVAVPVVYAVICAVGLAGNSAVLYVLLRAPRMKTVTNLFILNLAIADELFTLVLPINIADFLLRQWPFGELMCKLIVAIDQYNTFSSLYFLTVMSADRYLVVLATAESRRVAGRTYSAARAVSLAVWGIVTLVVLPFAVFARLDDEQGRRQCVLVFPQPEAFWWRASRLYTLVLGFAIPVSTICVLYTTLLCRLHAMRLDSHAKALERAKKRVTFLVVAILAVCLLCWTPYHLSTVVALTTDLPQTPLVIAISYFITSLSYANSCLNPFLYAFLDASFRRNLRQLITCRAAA
OX1R antag-2 = OX1R (HCRTR1) antagonists, primary screen, fluorescence, CHO/OX1R cells, Fluo-8 calcium, orexin A. hit rate 0.43% among 330,000. Orexin/Hypocretin receptor type 1 (Homo sapiens), O43613. Fluo-8 calcium fluorescence. inhibition, % at 5 µM;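 active = inhibition above its plate's threshold, mean inhibition of all tested compounds on the plate plus 3 SD, cut at about 37% in these data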;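 also: 0% = orexin A challenge wells and 100% = SB-334867-A antagonist wells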
GalR3 antagonist = GalR3 antagonists in HEK293 cells, primary screen, cell-based, fluorescence readout. Galanin receptor type 3 (Homo sapiens), O60755. HEK293 GalR3-CNG cAMP membrane potential fluorescence; galR3 body fused to GalR1 C-terminus. inhibition, % at 3 µM. hit rate 0.44% among 360,000;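 active = inhibition above the screen-wide average plus 3 SD, cut at about 13% in these data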;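 also: forskolin and galanin both at EC90 stimulate the cells; cAMP rise reported by CNG channel membrane potential dye signal; 0% = forskolin plus galanin with DMSO and 100% = forskolin alone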
Target sequence (O60755 1-299 limits assumed): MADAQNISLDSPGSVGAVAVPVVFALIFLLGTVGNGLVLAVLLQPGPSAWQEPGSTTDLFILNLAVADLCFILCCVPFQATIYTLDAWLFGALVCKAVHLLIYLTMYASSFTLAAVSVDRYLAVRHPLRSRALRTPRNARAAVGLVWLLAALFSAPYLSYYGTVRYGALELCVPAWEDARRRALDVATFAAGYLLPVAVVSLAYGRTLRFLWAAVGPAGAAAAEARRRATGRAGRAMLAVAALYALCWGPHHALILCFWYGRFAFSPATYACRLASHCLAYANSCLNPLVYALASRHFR
GPR7 antag conf = GPR7 receptor antagonists, confirmation, cell-based, fluorescence, single concentration; inhibition, % at 4.4 µM; GPR7-expressing cells, calcium fluorescence antagonist mode; shares compounds with GPR7 antagonist; hit rate 52% among 2,400; in the data active = inhibition above about 24%;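 also: stimulated with the GPR7 agonist NPW; 0% = agonist plus vehicle and 100% = vehicle alone without agonist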
MCHR1 antagonist = MCHR1 antagonists in cells, counter-screen for GPR7 antagonist project, cell-based, fluorescence, human; shares compounds with GPR7 antagonist; hit rate 62% among 2,400; MCHR1-expressing cells, fluorescence antagonist assay; inhibition, % at 4.4 µM; AID 2148, 2009; in the data active = inhibition above about 22%;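 also: 0% = vehicle with agonist and 100% = vehicle without agonist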
Active calls of the source: *; nt = no result shown.

SMILES | CHO parental Ca | OX1R antag-1 | GPR7 antagonist | OX1R antag-2 | GalR3 antagonist | GPR7 antag conf | MCHR1 antagonist
CS/C(=C\[N+](=O)[O-])Nc1ccc(F)cc1 | -8 | 31 | 23* | -7 | 2 | -12 | 5
COc1cccc(NC(=O)c2cnsn2)c1 | -5 | 9 | 25* | -1 | nt | 5 | 3
Cc1nnc(Nc2ccc(S(N)(=O)=O)cc2)c2ccccc12 | 3 | -11 | -10 | -22 | -2 | nt | nt
CCCCN1/C(=C/c2ccc3ccccc3[n+]2CC)Sc2ccccc21 | nt | nt | 85* | nt | nt | 81* | 79*
CCC(=O)N(CCC1(C(C)C)CCOC(C)(C)C1)C(C)c1cccs1 (stereo unspecified) | -17 | 35 | 25* | -13 | -2 | 7 | 4
COC(=O)C1C2CCCCC1C(=O)O2 (stereo unspecified) | nt | nt | nt | nt | -4 | nt | nt
O=C1C(O)=C(O)C(=O)c2ccccc21 | 7 | 13 | nt | 0 | -2 | nt | nt
O=C1NC(=Nc2ccccc2Cl)S/C1=C\c1ccc(C(=O)O)cc1 | -3 | 3 | -15 | 0 | -8 | nt | nt
CC(C)c1[nH]nc2c1C(c1ccccc1)NC2=O (stereo unspecified) | nt | nt | nt | nt | -6 | nt | nt
Cc1nn(-c2ccccc2)c(N)c1Sc1ccc([N+](=O)[O-])cc1 | -11 | 23 | 23* | -11 | -5 | 33* | 55*
COc1cc(/C=N/NC(=O)CSCc2ccc([N+](=O)[O-])cc2)cc(OC)c1OC | -16 | 26 | 22* | -20 | -3 | 26* | 23*
COC(=O)c1ccc(NC(=O)c2ccccc2C(=O)Nc2ccc(C(=O)OC)cc2)cc1 | -17 | 5 | nt | -11 | 0 | nt | nt
Cc1ccc(NS(=O)(=O)c2ccc(C(=O)NCC(c3ccco3)N(C)C)cc2)cc1 (stereo unspecified) | -2 | -11 | 34* | 6 | -2 | 52* | 43*
CCCCCCCCN1C(=O)[C@@H](CC(=O)N2CCSCC2)C[C@@]2(C(=O)OC)C1=C[C@H](C1CCCC1)O[C@@H]2C | nt | nt | nt | nt | 0 | nt | nt
CCc1ccc(NC(=O)CCC(=O)Nc2nnc(C(C)C)s2)cc1 | -15 | 8 | -18 | -24 | -7 | nt | nt
CSCC(=O)NC1CCCc2c1cnn2-c1cc(F)cc(F)c1 (stereo unspecified) | nt | nt | 2 | nt | 0 | nt | nt
Cc1ccccc1N(CC(=O)NCCSc1ccccn1)S(=O)(=O)c1ccccc1 | -31 | 40 | -5 | -21 | -1 | nt | nt
Cc1ccc(NC(=O)CSc2ncnc3ccccc23)cc1S(=O)(=O)N1CCOCC1 | 7 | 18 | 7 | -9 | -6 | nt | nt
Cc1ccc(S(=O)(=O)CCC(=O)OCC(=O)NCC(=O)Nc2c(C)cc(C)cc2C)cc1 | -22 | 11 | nt | -6 | -5 | nt | nt
Cc1c(C(=O)Nc2c3c(nn2C(C)(C)C)CS(=O)(=O)C3)cccc1[N+](=O)[O-] | -14 | 23 | -11 | -2 | -7 | nt | nt
CCC[C@@H]1CCCC/C=C\CCCC(=O)OCCN1C(=O)OC(C)(C)C | -18 | 1 | nt | -4 | 0 | nt | nt
Cn1cc(C(c2ccccn2)c2cn(C)c3ccccc23)c2ccccc21 | -32 | 1 | 26* | -26 | -9 | 41* | 45*
CNC(=S)N1N=C(c2ccc(OC)cc2)CC1c1ccc(N(C)C)cc1 (stereo unspecified) | 3 | 33 | 22* | 3 | -6 | 9 | 33*
CCOc1ccc(NC(=O)CN2C(=O)NC(C)(c3ccc(OC(F)F)cc3)C2=O)cc1 (stereo unspecified) | 21 | -9 | 75* | 32 | -7 | 81* | 74*
COc1cccc(C(=O)N[C@H](C(=O)N2CCC[C@H]2C(=O)NCCc2ccccc2Cl)C(C)C)c1 | nt | nt | nt | nt | -5 | nt | nt
SMILES | CHO parental Ca | OX1R antag-1 | GPR7 antagonist | OX1R antag-2 | GalR3 antagonist | GPR7 antag conf | MCHR1 antagonist
CCCCOc1ccc(N(CC(=O)NC2CCCCC2)C(=O)CCC(=O)Nc2ccccn2)cc1 | -3 | 10 | 0 | 9 | -10 | nt | nt
Cn1c(=O)c2c(nc(CN3CCc4ccccc4C3)n2Cc2cccc(Cl)c2)n(C)c1=O | -22 | 35 | 24* | -7 | nt | 20 | 13
CC1CCC(C(C)C)C(OCC(O)CN2CCCC(C)C2)C1 (stereo unspecified) | -4 | 19 | 32* | -33 | -4 | 39* | 25*
O=C(NC(=O)c1csnn1)Nc1ccccc1Cl | 4 | 5 | -6 | -10 | 1 | nt | nt
COc1ccc(CN(CCC(c2ccccc2)C2CCOC(C)(C)C2)C(C)=O)cc1 (stereo unspecified) | -19 | 10 | 24* | -20 | -7 | 5 | 26*
CC(Oc1ccc(Cl)cc1)C(=O)Nc1ccc(S(=O)(=O)Nc2nccs2)cc1 (stereo unspecified) | 7 | -23 | 24* | 14 | -8 | 20 | 3
O=C(CSC1=NCCS1)NC(NC(=O)CSC1=NCCS1)c1ccccc1 | -4 | 24 | 29* | 9 | -5 | 2 | -1
Cc1ccc(C(=O)c2oc3ccc(Cl)cc3c2NC(=O)CN2CCN(C)CC2)cc1 | -10 | -7 | 24* | -7 | -3 | 29* | 42*
N#Cc1ccc(CSc2ccc(S(=O)(=O)N3CCCC3)cn2)cc1 | 24 | -8 | nt | -1 | -3 | nt | nt
CCCCCCCCC[n+]1cccc2c3ccccc3ccc21 | 86* | 76 | 75* | 94* | nt | 80* | 80*
CN(C(=O)COC(=O)C1CCN(S(=O)(=O)c2ccc3c(c2)OCCO3)CC1)C1CCCCC1 | -20 | 18 | nt | -19 | -1 | nt | nt
COc1ccc(OCc2nnc(SCC(=O)N3CCCC3)o2)cc1 | -8 | 12 | 24* | -26 | -8 | -1 | 7
CN1CCN(c2ccc(Cl)cc2NC(=O)/C=C/c2cccc(F)c2)CC1 | 7 | 0 | 27* | -10 | -7 | 43* | 28*
COCCCNC(=S)N1CCC(NC(=O)Nc2ccc(C)cc2)CC1 | -9 | 9 | 21* | -6 | -5 | 0 | 1
CC(=O)Nc1ccc(S(=O)(=O)NCCC(=O)OCC(=O)NNC(=O)c2ccccc2)cc1 | 3 | 7 | nt | -8 | 1 | nt | nt
CC(C)NS(=O)(=O)c1ccc(NC(=O)C(C)Oc2ccc(C(=O)c3ccccc3)cc2)cc1 (stereo unspecified) | 68* | 5 | 91* | 93* | 2 | 92* | 96*
CN(Cc1cccc(Cl)c1)C(=O)C1CCC(=O)N(C2CC2)C1 (stereo unspecified) | -6 | -1 | 23* | -21 | -5 | -9 | 12
O=C(c1ccc2c(c1)OCO2)N(CC1CCCO1)C1(C(=O)NC2CCCCC2)CCCCC1 (stereo unspecified) | -21 | 17 | 34* | -25 | -7 | 29* | 30*
